Assay results: ChEMBL document CHEMBL5625176, “Immunosuppressive effects of new thiophene-based KV1.3 inhibitors” (Eur J Med Chem, 2023)
pIC50: −log10 of the molar value. Converted amounts (≈) assume the structure as drawn. The source made the active and inactive calls. No cut-off for these calls is given here.

Columns and labels:
[1] = biological target: T1, Potassium voltage-gated channel subfamily A member 3 (Homo sapiens, UniProt P22001); assay: Inhibition of human Kv1.3 expressed in Xenopus laevis Oocyte cells at 10 uM by manual patch clamp method relative to control; assay type: cell-based
Method in brief: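 Human Kv1.3 cRNA injected into defolliculated Xenopus oocytes. Two-electrode voltage clamp 1–4 days later at 18–22 °C in ND96 (pH 7.5). Currents evoked by 1 s depolarizations, with inhibition read at the 0 mV step. Compounds from DMSO stock at ≤0.5% DMSO, either single 10 μM or rising concentrations fitted with the Hill equation for IC50.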

[2] = biological target: T1, Potassium voltage-gated channel subfamily A member 3; assay: Inhibition of Kv1.3 (unknown origin) expressed in human PBMC derived PHA-activated T-lymphocyte cells assessed as reduction in total outward potassium current at 5 uM by patch clamp electrophysiology method; assay type: cell-based
Method in brief: (§1)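 Whole-cell recording on PBMC stimulated 5 days with PHA-L (240 ng/mL); about 90% of cells CD3⁺. Large cells chosen; cells with currents ≤500–600 pA discarded. Bath in mM: 130 NaCl, 5 KCl, 2 CaCl₂, 2 MgCl₂, 10 HEPES, 5 glucose, pH 7.4; pipette KF-based with 11 EGTA, pH 7.2. Leak-subtracted two-step outward K⁺ current. Single concentration 5 μM, or 0.05 nM–50 μM for curves; peak normalized to control.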

[3] = biological target: T1, Potassium voltage-gated channel subfamily A member 3; assay: Inhibition of human Kv1.3 expressed in mouse LTK- cells by manual patch clamp electrophysiological recording; assay type: cell-based
Method in brief: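 Mouse Ltk⁻ fibroblasts in DMEM/10% horse serum transiently transfected with hKv1.3 plasmid plus eGFP marker, and recorded 24 h later. Whole-cell patch clamp at 20–23 °C. Compounds diluted from DMSO stocks with final DMSO ≤0.1%, with 0.1% DMSO as vehicle control. Normalized current plotted against concentration and fitted with the Hill equation for IC50; mean ± SEM, n = cells.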

[4] = biological target: T1, Potassium voltage-gated channel subfamily A member 3; assay: Inhibition of Kv1.3 (unknown origin) expressed in PBMC derived PHA-activated T-lymphocyte cells incubated for 5 days by manual patch clamp method; assay type: cell-based; method in brief: as §1
hERG (KCNH2) = hERG (KCNH2) (Homo sapiens, UniProt Q12809); assay: Inhibition of hERG overexpressed in HEK293 cells at 5 uM relative to control; assay type: toxicity, cell-based; settings: HEK293 cells overexpressing hERG
[5] = Thermodynamic solubility of the compound at pH 7.4 incubated for 24 hrs under shaking condition by HPLC analysis; assay type: physicochemical; settings: buffer, read-out: Therm_solubility
Method in brief: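 Supernatant diluted 1:2 or 1:10 in 0.1% TFA/MeCN 1:1 and quantified by reversed-phase UPLC at 290 nm against a 7-point calibration (1–100 μM). Mean of two independent experiments, in μM.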

T-cell = assay: Inhibition of anti-CD3 stimulated human T cell proliferation incubated for 15 to 30 mins in presence of IL-2 by 3H-thymidine uptake assay; assay type: functional, cell-based

T1 sequence (P22001 whole entry): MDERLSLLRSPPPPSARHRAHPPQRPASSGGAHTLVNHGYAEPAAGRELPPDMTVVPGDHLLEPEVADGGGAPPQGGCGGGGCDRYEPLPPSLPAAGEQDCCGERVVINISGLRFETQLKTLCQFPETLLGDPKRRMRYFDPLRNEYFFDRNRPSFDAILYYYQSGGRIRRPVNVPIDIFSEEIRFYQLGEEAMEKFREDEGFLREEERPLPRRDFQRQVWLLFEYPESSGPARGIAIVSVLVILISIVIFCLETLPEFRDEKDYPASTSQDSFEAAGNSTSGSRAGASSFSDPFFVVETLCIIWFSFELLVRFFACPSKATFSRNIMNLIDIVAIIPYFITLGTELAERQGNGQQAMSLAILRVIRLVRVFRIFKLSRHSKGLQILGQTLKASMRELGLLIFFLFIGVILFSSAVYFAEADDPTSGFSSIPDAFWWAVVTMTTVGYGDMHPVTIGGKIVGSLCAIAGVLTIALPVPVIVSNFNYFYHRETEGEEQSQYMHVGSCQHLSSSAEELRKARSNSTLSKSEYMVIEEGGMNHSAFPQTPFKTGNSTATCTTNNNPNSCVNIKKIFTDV
hERG (KCNH2), sequence (Q12809 whole entry): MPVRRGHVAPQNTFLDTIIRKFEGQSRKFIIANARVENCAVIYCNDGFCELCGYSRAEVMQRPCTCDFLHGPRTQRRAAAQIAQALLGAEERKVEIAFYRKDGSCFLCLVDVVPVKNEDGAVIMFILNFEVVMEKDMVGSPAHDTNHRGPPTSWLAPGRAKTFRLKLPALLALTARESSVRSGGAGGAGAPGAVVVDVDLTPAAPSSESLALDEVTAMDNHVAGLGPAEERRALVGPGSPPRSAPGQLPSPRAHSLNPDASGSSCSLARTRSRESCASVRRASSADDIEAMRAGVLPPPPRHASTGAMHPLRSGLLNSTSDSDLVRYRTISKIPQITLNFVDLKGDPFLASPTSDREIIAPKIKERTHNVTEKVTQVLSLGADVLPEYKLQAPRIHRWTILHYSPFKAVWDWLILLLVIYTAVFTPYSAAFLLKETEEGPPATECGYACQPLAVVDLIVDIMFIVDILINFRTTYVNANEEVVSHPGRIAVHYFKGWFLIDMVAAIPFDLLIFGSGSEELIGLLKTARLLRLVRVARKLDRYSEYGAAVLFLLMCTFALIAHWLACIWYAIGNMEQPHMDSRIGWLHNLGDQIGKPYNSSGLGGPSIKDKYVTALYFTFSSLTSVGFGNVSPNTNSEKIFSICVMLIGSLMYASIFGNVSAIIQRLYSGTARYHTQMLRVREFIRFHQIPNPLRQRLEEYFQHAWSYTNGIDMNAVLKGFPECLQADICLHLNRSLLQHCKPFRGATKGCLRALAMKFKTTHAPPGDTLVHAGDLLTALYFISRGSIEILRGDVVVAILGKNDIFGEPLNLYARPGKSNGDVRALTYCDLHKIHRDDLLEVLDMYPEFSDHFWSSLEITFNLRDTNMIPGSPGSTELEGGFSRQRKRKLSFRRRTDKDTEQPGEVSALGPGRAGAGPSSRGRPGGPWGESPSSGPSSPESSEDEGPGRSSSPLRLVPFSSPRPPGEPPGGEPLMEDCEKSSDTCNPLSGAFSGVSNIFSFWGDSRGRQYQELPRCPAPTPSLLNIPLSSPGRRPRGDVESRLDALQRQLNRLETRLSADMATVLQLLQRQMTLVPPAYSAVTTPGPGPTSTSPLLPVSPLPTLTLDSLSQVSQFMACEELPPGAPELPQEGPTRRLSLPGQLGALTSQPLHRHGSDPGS

| Structure (SMILES) | inhibition [1] [%] | inhibition [2] | pIC50 [3] | pIC50 [4] | solubility thermodynamic at 24 h [5] [µM] | inhibition at 5 µM (hERG (KCNH2)) [%] | pIC50 (T-cell) |
| --- | --- | --- | --- | --- | --- | --- | --- |
| COc1ccccc1C(=O)NC[C@]1(c2ccsc2)CC[C@H](N)CC1 | 6.46 | Active |  |  |  |  |  |
| O=C(NC[C@]1(c2cccs2)CC[C@@H](O)CC1)c1ccoc1 | 0 | Active |  |  |  | 21 |  |
| O=C(NC[C@]1(c2cccs2)CC[C@H](O)CC1)c1ccoc1 | 65.7 | Active |  |  |  |  |  |
| COc1ccc(F)cc1C(=O)NC[C@]1(c2cccs2)CC[C@@H](O)CC1 | 54.9 | Active |  |  |  |  |  |
| COc1ccccc1C(=O)NCC1(c2ccsc2)CCC(=O)CC1 | 97 | Active | 6.10 |  | 400 (≈ 137 µg/mL) |  |  |
| COc1ccccc1C(=O)NC[C@]1(c2ccsc2)CC[C@@H](N)CC1 | 0.65 | Active |  |  |  |  |  |
| COc1ccc(F)cc1C(=O)NC[C@]1(c2cccs2)CC[C@H](O)CC1 | 66.4 | Active |  |  |  |  |  |
| COc1ccccc1C(=O)NCC1(c2cccs2)CCC(=O)CC1 | 95.1 | Active | 5.95 |  | 210 (≈ 72.1 µg/mL) |  |  |
| COc1cc(C)ccc1C(=O)NCC1(c2cccs2)CCC(=O)CC1 | 85.6 | Active |  |  |  |  |  |
| COc1ccc(F)cc1C(=O)NCC1(c2cccs2)CCC(=O)CC1 | 39.1 | Active |  |  |  |  |  |
| COc1ccc(C)cc1C(=O)NCC1(c2cccs2)CCC(=O)CC1 | 23.3 | Active |  |  |  |  |  |
| COc1ccccc1C(=O)NC[C@]1(c2ccsc2)CC[C@@H](O)CC1 | 78.5 | Active |  |  |  |  |  |
| O=C1CCC(CNC(=O)c2ccoc2)(c2cccs2)CC1 | 55.3 | Active |  |  |  |  |  |

Continued, in another order:

| inhibition [1] [%] | inhibition [2] | pIC50 [3] | pIC50 [4] | solubility thermodynamic at 24 h [5] [µM] | Structure (SMILES) | inhibition at 5 µM (hERG (KCNH2)) [%] | pIC50 (T-cell) |
| --- | --- | --- | --- | --- | --- | --- | --- |
| 93.8 | Active | 6.33 |  |  | CNC(=O)O[C@H]1CC[C@@](CNC(=O)c2ccccc2OC)(c2cccs2)CC1 |  |  |
| 25.5 | Active |  |  |  | CCCNC(=O)O[C@H]1CC[C@](CNC(=O)c2ccccc2OC)(c2ccsc2)CC1 |  |  |
| 94.7 | Active | 6.74 |  |  | CNC(=O)O[C@H]1CC[C@](CNC(=O)c2ccccc2OC)(c2cccs2)CC1 |  |  |
| 36.2 | Active |  | 7.43 |  | C=CCNC(=O)O[C@H]1CC[C@@](CNC(=O)c2ccccc2OC)(c2ccsc2)CC1 |  |  |
| 38.5 | Active |  |  |  | COc1ccccc1C(=O)NC[C@]1(c2cccs2)CC[C@@H](O)CC1 |  |  |
| 90.9 | Active | 6.60 |  |  | COc1ccccc1C(=O)NC[C@]1(c2cccs2)CC[C@H](O)CC1 |  |  |
| 79.6 | Active |  |  |  | CNC(=O)O[C@H]1CC[C@](CNC(=O)c2ccccc2OC)(c2ccsc2)CC1 |  |  |
| 93 | Active | 6.77 |  |  | CNC(=O)O[C@H]1CC[C@@](CNC(=O)c2ccccc2OC)(c2ccsc2)CC1 | 19 |  |
| 40.5 | Active |  |  |  | CCCNC(=O)O[C@H]1CC[C@](CNC(=O)c2ccccc2OC)(c2ccccc2)CC1 |  |  |
| 91.6 | Active | 6.07 |  |  | COCCCNC(=O)O[C@H]1CC[C@](CNC(=O)c2ccccc2OC)(c2cccs2)CC1 |  |  |
| 94.5 | Active | 6.17 |  |  | COCCCNC(=O)O[C@H]1CC[C@](CNC(=O)c2ccccc2OC)(c2ccsc2)CC1 |  |  |
| 87.3 | Active |  |  |  | CCCNC(=O)O[C@H]1CC[C@@](CNC(=O)c2ccccc2OC)(c2ccccc2)CC1 |  | 6.47 |
